The list is not random: actives were taken first. Their share in the collection is about 4.3%.
Yeast life ext – extends the lifespan of yeast. S. cerevisiae growth with nicotinamide, OD615; deaD strain in restrictive glucose medium. inhibition of the nicotinamide effect, % at 10 µM. actives 0.68% (n = 130,000). AID 775;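 active means inhibition above a set limit, placed 3 SD over the median of all compounds, cut at about 26% in these data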;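 further: 0% = nicotinamide-treated wells and 100% = cells grown without nicotinamide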
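Assay system: engineered S. cerevisiae DeaD replicative-lifespan strain, galactose-grown log-phase cells; Buffer or medium: CSMM-D glucose medium, restrictive; Probe or stimulus: nicotinamide 1.5 mM; Compound: single dose 10 µM compound, 0.25% DMSO; Schedule: 4 h preincubation then 48 h treatment at 30 °C; Technique: OD615 measurement.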
RAM network inh – yeast RAM network inhibition | inhibition, % at 50 µM | actives 1.8% (n = 190,000) | AID 868 | S. cerevisiae dse1pr::URA3 reporter, 5-FOA growth OD615, 2 d; analog-sensitive cbk1-as2 kinase mutant strain;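 active means inhibition above a set limit, 3 SD over mean compound inhibition, cut at about 8.4% in these data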;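 further: 0% = DMSO-only wells with no growth and 100% = 10 µM 1-NA-PP1 full growth; inhibition rescues growth on 5-FOA so higher OD means more RAM inhibition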
Yeast growth inh – chemicals that inhibit yeast BB579 growth in restrictive medium (lifespan-shortening candidates); S. cerevisiae BB579 growth, OD615, 48 h; inhibition, % at 10 µM; actives 0.51% (n = 140,000);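 active means inhibition above a set limit, 3 SD over the mean compound inhibition, cut at about 44% in these data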
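System: DeaD yeast strain BB579; buffer or medium: CSMM-D dextrose restrictive medium; technique: OD at 615 nm; schedule: 4 h cell preincubation, 48 h compound exposure, 30 °C humidified; doses: single 10 µM dose; controls: amphotericin B 10 µg/mL, positive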
WT yeast gro inh – growth inhibition of WT yeast, mitochondrial fusion screen; AID 1362; inhibition, % at 10 µM; actives 2.1% (n = 190,000); mitochondrial fusion phenotypic screen, WT strain; in the data active means inhibition above about 58%; tested in S. cerevisiae
Numbers without * were called inactive; x = not tested or not shown.

SMILES	Yeast life ext	RAM network inh	Yeast growth inh	WT yeast gro inh
CC(=Nc1ccc2c(c1)nc(CO)n2C)C1=C(O)CC(C)(C)CC1=O	45.8*	0.8	-66.5	-7.0
COc1cc2c(cc1NC(=O)CSc1ccc(C)cc1)oc1ccccc12	-1.2	4.3	-63.3	40.3
Cc1nn(-c2ccccc2)c2sc(-c3n[nH]c(=S)o3)cc12	-22.7	-0.3	71.8*	-3.9
CC(C)COC(=O)c1ccc2c(c1O)C(=O)c1ccccc1C2=O	-8.2	8.8*	-26.1	43.6
NCCCC[C@@H]1NC(=O)[C@H](CCC(=O)O)NC(=O)c2cc([N+](=O)[O-])cc(I)c2OCC[C@@H](C(N)=O)NC1=O	-0.1	3.1	-42.3	-5.5
O=C(/C=C/c1ccccc1)NCCSc1ccc(Cl)cc1	-7.1	2.2	-27.7	13.7
O=C(NCc1ccc2c(c1)OCO2)c1ccc(COc2cccc(Cl)c2)o1	-17.5	5.9	1.6	69.2*
CCCSc1nc(N2CCCC2)c2c(c1C#N)CC(C)(C)OC2	-15.8	8.5*	-26.7	9.2
Cc1ccsc1C1Nc2ccc3ncccc3c2C2=C1C(=O)CC(C)(C)C2 (centres undefined)	-6.5	0.5	-47.6	-2.0
COCCn1cnnc1SCC(=O)Nc1sccc1C(N)=O	x	0.6	x	-12.8
CC(=O)c1c(C)[nH]c(C(=O)OCc2ccc(F)cc2Cl)c1C	x	3.8	x	-9.1
O=S(=O)(NC1=NCCC1)c1cccc(NS(=O)(=O)c2ccc(OC(F)(F)F)cc2)c1	1.7	1.4	-12.3	-10.6
CC(Oc1ccc(Cl)cc1Cl)c1nc(-c2ccc(NC(=O)c3ccco3)cc2)no1 (centres undefined)	-11.6	4.3	-60.2	84.5*
COC(=O)CC1C(=O)NCCN1C(=O)OC(C)(C)C (centres undefined)	x	-1.2	x	-2.7
CCn1c(C(=O)NCCCc2ccccc2)cc2sccc21	4.8	10.3*	-19.6	40.4
CCOc1ccc(C2=NNC(c3cccs3)=Nc3ccc(OCC)cc32)cc1	47.1*	0.6	-47.6	-8.3
COc1ccc2c(c1)[nH]c1c(=O)n(N)cnc12	-2.8	2.6	4.9	10.5
COc1cc2c(cc1OC)C(C)N(C(=S)NC(=O)c1ccccc1)CC2 (centres undefined)	x	-0.7	x	-7.6
O=C(NC1CCCC1)c1ccc(CNc2c(N3CCOCC3)c(=O)c2=O)cc1	-7.8	0.9	-14.1	-7.3
Cn1c(=O)n(CCc2ccccc2)c(=O)c2c1nc1n2CCCN1CCc1ccccc1	-22.3	3.8	-39.5	67.1*
Cc1c(C(=O)N/N=C/c2ccc(Cl)cc2)[nH]c2ccc(Cl)cc12	3.5	8.5*	-50.7	74.8
CCNC(=S)NN=C1c2ccccc2-c2ccccc21	x	2.2	x	14.8
Cc1oc(-c2ccccc2)cc1C(=O)Nc1cccc(/C=C\C(=O)O)c1	x	8.5*	x	-0.2
Cc1ccc(C2c3c(C)nn(-c4ccc([N+](=O)[O-])cc4)c3N=C3C(=O)Nc4ccccc4N32)cc1 (centres undefined)	x	9.9*	x	2.9
Cc1ccc(Cl)cc1-n1ncc2c(NNC(=O)c3ccco3)ncnc21	x	1.4	x	2.3
SMILES	Yeast life ext	RAM network inh	Yeast growth inh	WT yeast gro inh
O=C(Nc1ccc(Oc2cccc3ccccc23)cc1)c1ccco1	-19.9	9.2*	-26.9	79.4*
CCOC(=O)C1=C(C)Nc2ccccc2N=C1NC(=O)c1ccc(Cl)c(S(=O)(=O)N2CCCC2)c1	x	8.7*	x	-0.7
O=C1CCN2C=Nc3cccc4ccc1c2c34	-11.6	0.9	56.5*	2.7
C#CCOc1ccc(Cl)cc1/C=N/O	-15.5	0.4	-13.8	30.7
O=C(Nc1ccc(C(F)(F)F)cc1)c1cc(S(=O)(=O)NCC2COc3ccccc3O2)ccc1F (centres undefined)	3.6	8.4*	-16.0	82.3*
Cc1c(N(C(=O)Nc2ccccc2)C2=NCC(C)S2)c(=O)n(-c2ccccc2)n1C (centres undefined)	-4.8	-0.1	4.9	82.1*
CN(C)/C=C(\C=N\OCc1ccc(Cl)cc1Cl)C(=O)Nc1ccc(Cl)c(Cl)c1	-7.2	10.9*	-61.8	83.6*
CCc1ccc(NC(=S)NCc2ccccc2)cc1	x	-0.1	x	69.9*
CCn1c(SCC(=O)O)nnc1-c1ccccc1OC	x	1.6	x	1.5
Cc1ccc(CN=c2c([N+](=O)[O-])nn(-c3cccc(Cl)c3)n2O)cc1	x	4.0	x	60.7*
NC(=NCCc1ccccc1)NS(=O)(=O)c1ccccc1	-1.2	1.7	-48.0	-4.4
Fc1cccc(/C=N/Nc2ccc3ccccc3n2)c1	x	0.1	x	20.2
CCC/C=C(\CCC)C(NS(=O)(=O)c1ccc(C(F)(F)F)cc1)c1ccccc1 (centres undefined)	10.9	11.3*	-43.4	54.6
O=C(/C=C/c1ccc(Cl)cc1)c1cccnc1	-5.8	1.0	-19.0	10.2
O=C(OCc1cccc2ccccc12)C1CC(=O)N(c2ccccc2)C1 (centres undefined)	-6.4	11.0*	-34.3	-24.9
Cc1ccc2c(c1)/C(=C/c1ccco1)C(=O)N2	x	0.3	x	-7.6
COc1ccc(-c2nnc(SC(C)C(=O)NNC(=O)c3ccc(C)cc3)o2)cc1 (centres undefined)	1.8	0.1	-18.2	5.7
Cc1cc(Cl)ccc1NC(=S)NCCCO	0.2	-1.1	-0.3	6.1
Brc1cc2c(cc1Cn1c(-c3cncs3)nc3ccccc31)OCO2	22.9	10.2*	-44.9	26.8
CCOc1ccc(NC(=O)CSCc2cnn(-c3ccccc3)c2-n2cccc2)cc1	0.7	10.1*	-60.0	35.9
O=C(CSCc1ccc(Br)cc1)Nc1ccc(S(=O)(=O)N2CCOCC2)cc1	-7.6	0.5	-52.6	6.5
CC(C)OC(=O)Cn1cc(C#N)c2ccccc21	x	-2.2	x	-21.8
CCC(C)NC(=S)N1CCN(Cc2ccccc2)CC1 (centres undefined)	x	0.9	x	-9.4
O=C(CCC(=O)OC(C(=O)c1ccccc1)c1ccccc1)Nc1ccccc1 (centres undefined)	-29.2	8.2	-35.4	5.5
COc1ccccc1NS(=O)(=O)c1ccc(N/N=C/c2c(C)nn(-c3ccccc3)c2N2CCCC2)c([N+](=O)[O-])c1	1.8	9.6*	-45.3	18.2
SMILES	Yeast life ext	RAM network inh	Yeast growth inh	WT yeast gro inh
CCN(Cc1cc(=O)n2ccsc2n1)Cc1nc2ccccc2c(=O)[nH]1	x	0.1	x	4.4
Clc1ccccc1CSc1cc2c(nn1)-c1ccccc1CC2	-16.1	10.2*	-44.1	12.4
O=C(NCC(=O)N(Cc1ccccc1)C(C(=O)NC1CCCC1)c1ccncc1)c1ccco1 (centres undefined)	x	1.5	-29.5	-13.2
COc1ccccc1N(C)S(=O)(=O)c1ccc(C(=O)Nc2nc(C)cs2)cc1	x	4.1	x	8.1
c1cncc(C2OCC3(CO2)COC(c2cccnc2)OC3)c1 (centres undefined)	x	-0.4	x	-9.5
N=c1c2c(-c3ccccc3)c(-c3ccccc3)n(Cc3ccco3)c2ncn1Cc1ccco1	21.5	-0.7	-21.7	2.9
CCCCC(=O)NC(=S)NNC(=O)c1ccc(Cl)cc1Cl	x	1.7	x	12.2
Cc1nn(C(C)C(=O)NCc2cccs2)c(C)c1[N+](=O)[O-] (centres undefined)	x	0.0	x	-13.4
Cc1cccc(CSc2cccc3cccnc23)c1	-11.6	-1.4	95.6*	64.7
c1ccc(-c2nnc3n2N=C(c2ccc4c(c2)OCO4)CS3)nc1	-3.0	9.2*	-55.2	-0.6
O=C(O)c1ccccc1C(=O)NNc1ccc(Cl)cc1	-23.8	-0.4	92.9*	72.0*
CCCCc1ccc(NC(=S)Nc2ccc(Nc3ccc(OC)cc3)cc2)cc1	-5.2	7.1	55.5*	54.8
